From ChEMBL document CHEMBL4339218, “Discovering New Casein Kinase 1d Inhibitors with an Innovative Molecular Dynamics Enabled Virtual Screening Workflow” (ACS Med Chem Lett, 2019)

Each compound was assayed against T1, Casein kinase I isoform delta (Homo sapiens, UniProt P48730) (assay: Inhibition of CSNK1D (unknown origin) at 1 uM using CSNK1D/Ser/Thr 11 peptide incubated for 1 hr by FRET based Z'-LYTE assay relative to untreated control).
Outline: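 Single-point test at 1 μM ligand, in duplicate, reported as mean ± SD. Coupled-enzyme FRET readout in which a development protease cleaves only nonphosphorylated peptide. Development reagent B (1:16) then added. Coumarin/fluorescein emission ratio read after 400 nm excitation.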
Target sequence in this assay (P48730 whole entry, looked up, canonical isoform): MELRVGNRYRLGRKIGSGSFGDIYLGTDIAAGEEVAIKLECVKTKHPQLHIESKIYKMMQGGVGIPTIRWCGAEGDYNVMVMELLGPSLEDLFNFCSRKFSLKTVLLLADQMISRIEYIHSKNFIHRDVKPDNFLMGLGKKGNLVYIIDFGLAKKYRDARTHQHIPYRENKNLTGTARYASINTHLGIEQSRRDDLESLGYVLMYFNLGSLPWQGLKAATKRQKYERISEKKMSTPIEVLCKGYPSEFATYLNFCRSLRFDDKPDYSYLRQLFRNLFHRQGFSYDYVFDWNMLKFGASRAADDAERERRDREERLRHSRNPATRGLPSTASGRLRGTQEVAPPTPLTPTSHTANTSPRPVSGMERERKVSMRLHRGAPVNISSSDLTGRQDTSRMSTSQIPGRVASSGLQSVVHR

Row | SMILES | inhibition
1 | CNC(=O)c1ccc2[nH]nc(-c3cccc(C(=O)NCc4cnc(C)nc4N)c3)c2c1 | 92%
2 | C[C@@H](NC(=O)c1ccc2[nH]nc(-c3cccc(NS(C)(=O)=O)c3)c2c1)c1ccccc1 | 66%
3 | CNC(=O)c1ccc2[nH]nc(-c3cccc(C(=O)NCc4cccc5ccccc45)c3)c2c1 | 80%

The remaining lines, values ahead:

Row | inhibition | SMILES
4 | 25% | O=C1CCCN1Cc1nnc(-c2ccc3[nH]nc(-c4ccc(F)cc4)c3c2)[nH]1
5 | 53% | Fc1ccc(-c2n[nH]c3ccc(-c4n[nH]c(CN5CCCC5)n4)cc23)cc1
6 | 57% | CNC(=O)c1ccc2[nH]nc(-c3cccc(C(=O)Nc4cc(-c5ccccn5)n[nH]4)c3)c2c1
7 | 99% | CN(C)Cc1n[nH]c(-c2ccc3[nH]nc(-c4cccc(C(=O)Nc5ccc(F)cc5)c4)c3c2)n1

Each compound was assayed against T1, Casein kinase I isoform delta (assay: Inhibition of CSNK1D (unknown origin) using CSNK1D/Ser/Thr 11 peptide incubated for 1 hr by FRET based Z'-LYTE assay).
Outline: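 Full dose–response curve used for IC50. Duplicates, averaged with SD. Protease development reagent B (1:16) then added. Phosphorylation taken from the donor coumarin/acceptor fluorescein emission ratio at 400 nm excitation.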
Target sequence in this assay (P48730 whole entry, canonical isoform): as the sequence (P48730 whole entry, looked up, canonical isoform) above

Row | SMILES | IC50
8 | C[C@@H](NC(=O)c1ccc2[nH]nc(-c3cccc(NS(C)(=O)=O)c3)c2c1)c1ccccc1 | 1030 nM
9 | CNC(=O)c1ccc2[nH]nc(-c3cccc(C(=O)NCc4cccc5ccccc45)c3)c2c1 | 354 nM

Results, then the compound that gave them:

Row | IC50 | SMILES
10 | 848 nM | Fc1ccc(-c2n[nH]c3ccc(-c4n[nH]c(CN5CCCC5)n4)cc23)cc1
11 | 134 nM | CN(C)Cc1n[nH]c(-c2ccc3[nH]nc(-c4cccc(C(=O)Nc5ccc(F)cc5)c4)c3c2)n1
